In PMC3947152 (European journal of nuclear medicine and molecular imaging, 2013):
Like-named read-outs stand apart in the source and are kept apart here.

How the values were obtained:
mouse serum protein = assay: Plasma protein binding by ultrafiltration, mouse; format: in vitro ADME; conditions: 37 °C, 0.5 h
Method in brief: (§1)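 Radiotracer in 10 µL (~7.4 kBq 18F; ~3.7 kBq 123I) added to 190 µL human or mouse plasma, in triplicate, gently shaken 37 °C, 0.5 h. Ultrafiltration by centrifugation 10 min at 9,000 rpm. 20 µL of pre-filtration plasma (total) and 20 µL of ultrafiltrate (unbound) gamma counted; unbound fraction taken from ultrafiltrate relative to total.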

hNET = hNET (Homo sapiens, UniProt P23975); assay: Competitive inhibition of ^123I-MIBG binding/uptake in C6-hNET cells; format: cell-based
Sequence of hNET (P23975 whole entry): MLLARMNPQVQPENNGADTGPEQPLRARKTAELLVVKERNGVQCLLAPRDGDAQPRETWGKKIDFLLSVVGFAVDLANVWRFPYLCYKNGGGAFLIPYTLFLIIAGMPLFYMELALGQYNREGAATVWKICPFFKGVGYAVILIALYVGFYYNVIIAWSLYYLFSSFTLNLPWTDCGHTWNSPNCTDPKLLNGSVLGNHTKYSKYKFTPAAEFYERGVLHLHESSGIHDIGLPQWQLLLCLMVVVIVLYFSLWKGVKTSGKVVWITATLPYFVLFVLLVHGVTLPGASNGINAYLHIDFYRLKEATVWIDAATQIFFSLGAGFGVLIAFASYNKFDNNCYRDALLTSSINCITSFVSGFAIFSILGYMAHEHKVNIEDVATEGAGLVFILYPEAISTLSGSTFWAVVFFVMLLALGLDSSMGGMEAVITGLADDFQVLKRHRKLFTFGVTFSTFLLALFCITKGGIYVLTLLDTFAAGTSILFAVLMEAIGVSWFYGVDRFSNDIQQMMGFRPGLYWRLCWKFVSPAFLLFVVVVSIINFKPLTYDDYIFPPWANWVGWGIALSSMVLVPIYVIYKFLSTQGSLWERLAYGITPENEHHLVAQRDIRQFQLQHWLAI
Method in brief: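 C6 cells stably transduced with hNET; triplicate samples of ~0.5×10^6 cells with ~3.7 kBq 123I-MIBG and 0.005–50 nmol unlabeled benzylguanidine competitor in 0.5 mL medium, 37 °C, 2 h. Cells collected by rapid filtration on glass microfiber filters, washed 3× with ice-cold Tris-buffered saline pH 7.4, gamma counted. Cell-bound activity plotted against competitor concentration; IC50 by least-squares fit.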

human serum protein = assay: Plasma protein binding by ultrafiltration, human; format: in vitro ADME; conditions: 37 °C, 0.5 h
Method in brief: as §1

[1] = system: C6-hNET and C6-WT xenografts; assay: Biodistribution in animals bearing dual C6-hNET and C6-WT xenografts; format: in vivo, mice; conditions: for % Injected Dose/g tissue, C6-WT: C6-WT xenograft; for % Injected Dose/g tissue, C6-hNET: C6-hNET xenograft
[2] = Lipophilicity: distribution coefficient between 1-octanol and PBS pH 7.4; format: physicochemical; conditions: 1-octanol/PBS
Method in brief: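 Octanol and PBS (pH 7.4) pre-equilibrated together for 24 h. Radiotracer (~11.1 kBq 18F; ~3.7 kBq 123I) added to the octanol/PBS pair, in triplicate, shaken 2 h at room temperature, then centrifuged 5 min at 2,000 rpm. Aliquots of each phase gamma counted; logD = log10(octanol counts/PBS counts).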

C6-hNET xenografts = assay: PET imaging with ROI analysis of mice bearing C6-hNET and C6-WT xenografts; format: in vivo; conditions: for PET image-based tumor-to-intestine signal ratio: C6-hNET xenograft
Method in brief: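 Male athymic NCr-nu/nu mice (7–9 weeks) implanted subcutaneously with 5×10^6 C6-hNET cells (right shoulder) and 5×10^6 C6-WT cells (left shoulder) in medium/matrigel 1:1. Scanned at day 20 with tumors 150–350 mm³. Tail-vein injection of 3.7–11.1 MBq 18F tracer in saline. R4 microPET under 2% isoflurane, 10-min acquisitions at 1 h and 4 h p.i., 350–750 keV window. ROI maximum pixel values (%ID/mL) used; 5–7 animals per group.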

C6-hNET cells = assay: In vitro uptake in hNET-transduced and wild-type C6 cells; format: cell-based, rat; conditions: 2 h incubation at 37 °C
Method in brief: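 Both C6-hNET and wild-type C6 cells grown in DMEM HG. 1.0×10^6 cells in 1.0 mL medium, in triplicate, shaken with radiotracer (~11.1 kBq 18F-labeled or ~3.7 kBq radioiodinated) at 37 °C for 2 h. Cells filtered on glass microfiber filters, washed 3× with ice-cold TBS pH 7.4, gamma counted as % added activity per 10^6 cells. Nonspecific uptake measured with 200 µM MIBG (final). 2–5 independent experiments.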

[3] = C6-hNET cells, ^123I-MIBG as radioligand, 37 °C, 2 h

## N=C(N)NCc1cccc(I)c1 [^123I-MIBG, meta-iodobenzylguanidine]
Mouse serum protein
  % unbound to mouse serum protein: 29.2±2.0 (n = 2) %
hNET
  IC50: 1.7 ± 0.6 µM
Human serum protein
  % unbound to human serum protein: 12.4±0.5 (n = 2) %
[1]; 4 h p.i.
  % Injected Dose/g tissue, Adrenals: 7.34±2.63 %ID/g
  % Injected Dose/g tissue, Blood: 0.66±0.10 %ID/g
  % Injected Dose/g tissue, Bone: 0.71±0.10 %ID/g
  % Injected Dose/g tissue, C6-WT: 0.49±0.04 %ID/g
  % Injected Dose/g tissue, C6-hNET: 4.02±0.35 %ID/g
  % Injected Dose/g tissue, Heart: 2.10±0.14 %ID/g
  % Injected Dose/g tissue, Intestinal contents (L): 2.25±0.29 %ID/g
  % Injected Dose/g tissue, Intestinal contents (S): 5.24±0.46 %ID/g
  % Injected Dose/g tissue, Intestinal wall (L): 2.96±0.74 %ID/g
  % Injected Dose/g tissue, Intestinal wall (S): 3.67±1.05 %ID/g
  % Injected Dose/g tissue, Kidneys: 0.84±0.11 %ID/g
  % Injected Dose/g tissue, Liver: 2.27±0.18 %ID/g
  % Injected Dose/g tissue, Lungs: 2.84±0.38 %ID/g
  % Injected Dose/g tissue, Muscle: 0.95±0.13 %ID/g
  % Injected Dose/g tissue, Pancreas: 1.15±0.13 %ID/g
  % Injected Dose/g tissue, Salivary glands: 8.41±0.83 %ID/g
  % Injected Dose/g tissue, Spleen: 2.51±0.29 %ID/g
  % Injected Dose/g tissue, Stomach: 0.77±0.34 %ID/g
[2]
  logD at 2 h: 0.42 ± 0.01

## N=C(N)NCc1ccc([18F])cc1 [[^18F]PFBG, para-[^18F]fluorobenzylguanidine]
C6-hNET xenografts; 1 h post injection
  PET image-based tumor-to-intestine signal ratio: 0.4±0.1
C6-hNET xenografts; 4 h post injection
  PET image-based tumor-to-intestine signal ratio: 1.5±0.3
C6-hNET cells
  fold lower uptake in C6-hNET cells than that of ^123I/[^124I]MIBG: 4 fold

## N=C(N)NCc1cccc([131I])c1 [[^124I]MIBG, meta-iodobenzylguanidine]
[1]; 4 h p.i.
  % Injected Dose/g tissue, Adrenals: 13.9±1.7 %ID/g
  % Injected Dose/g tissue, Blood: 0.76±0.15 %ID/g
  % Injected Dose/g tissue, Bone: 2.56±0.27 %ID/g
  % Injected Dose/g tissue, C6-WT: 1.27±0.10 %ID/g
  % Injected Dose/g tissue, Heart: 19.6±2.5 %ID/g
  % Injected Dose/g tissue, Intestinal contents (L): 3.62±0.89 %ID/g
  % Injected Dose/g tissue, Intestinal contents (S): 6.92±1.79 %ID/g
  % Injected Dose/g tissue, Intestinal wall (L): 7.88±0.74 %ID/g
  % Injected Dose/g tissue, Intestinal wall (S): 10.3±0.6 %ID/g
  % Injected Dose/g tissue, Kidneys: 2.09±0.10 %ID/g
  % Injected Dose/g tissue, Liver: 5.42±0.44 %ID/g
  % Injected Dose/g tissue, Lungs: 9.50±2.26 %ID/g
  % Injected Dose/g tissue, Muscle: 3.21±0.28 %ID/g
  % Injected Dose/g tissue, Pancreas: 3.48±0.31 %ID/g
  % Injected Dose/g tissue, Salivary glands: 29.1±1.8 %ID/g
  % Injected Dose/g tissue, Spleen: 4.43±0.35 %ID/g
  % Injected Dose/g tissue, Stomach: 2.85±0.54 %ID/g
[1]; 24 h p.i.
  % Injected Dose/g tissue, Adrenals: 7.46±1.78 %ID/g
  % Injected Dose/g tissue, Blood: 0.21±0.02 %ID/g
  % Injected Dose/g tissue, Bone: 0.45±0.09 %ID/g
  % Injected Dose/g tissue, C6-WT: 0.22±0.02 %ID/g
  % Injected Dose/g tissue, C6-hNET: 3.58±0.55 %ID/g
  % Injected Dose/g tissue, Heart: 2.93±0.17 %ID/g
  % Injected Dose/g tissue, Intestinal contents (L): 2.00±0.06 %ID/g
  % Injected Dose/g tissue, Intestinal contents (S): 1.76±0.40 %ID/g
  % Injected Dose/g tissue, Intestinal wall (L): 3.18±0.45 %ID/g
  % Injected Dose/g tissue, Intestinal wall (S): 2.66±0.18 %ID/g
  % Injected Dose/g tissue, Kidneys: 0.64±0.04 %ID/g
  % Injected Dose/g tissue, Liver: 1.00±0.05 %ID/g
  % Injected Dose/g tissue, Lungs: 1.55±0.37 %ID/g
  % Injected Dose/g tissue, Muscle: 0.69±0.07 %ID/g
  % Injected Dose/g tissue, Pancreas: 0.75±0.10 %ID/g
  % Injected Dose/g tissue, Salivary glands: 7.95±0.81 %ID/g
  % Injected Dose/g tissue, Spleen: 1.36±0.27 %ID/g
  % Injected Dose/g tissue, Stomach: 1.08±0.08 %ID/g

## N=C(N)NCc1ccc(I)cc1 [PIBG, para-iodobenzylguanidine]
hNET; [3]
  IC50: 7.2 ± 0.5 µM

## N=C(N)NCc1cccc(I)c1 [MIBG, meta-iodobenzylguanidine]
hNET; [3]
  IC50: 1.72 ± 0.58 µM

## N=C(N)NCc1cccc([18F])c1 [[^18F]MFBG] [meta-[^18F]fluorobenzylguanidine]
C6-hNET xenografts; 1 h p.i., in vivo
  fold higher accumulation in C6-hNET tumors than [^18F]PFBG: 1.6 fold
C6-hNET xenografts; 1 h post injection
  PET image-based tumor-to-intestine signal ratio: 1.3±0.2
C6-hNET xenografts; 4 h post injection
  PET image-based tumor-to-intestine signal ratio: 2.4±0.3
hNET; from IC50 values in C6-hNET cells
  fold lower affinity to hNET compared to ^123I/[^124I]MIBG: 2.8 fold
[1]; 4 h p.i.
  % Injected Dose/g tissue, Adrenals: 5.56±2.34 %ID/g
  % Injected Dose/g tissue, Blood: 0.25±0.05 %ID/g
  % Injected Dose/g tissue, Bone: 0.89±0.16 %ID/g
  % Injected Dose/g tissue, C6-WT: 0.57±0.08 %ID/g
  % Injected Dose/g tissue, C6-hNET: 4.25±0.95 %ID/g
  % Injected Dose/g tissue, Heart: 2.21±0.66 %ID/g
  % Injected Dose/g tissue, Intestinal contents (L): 1.26±0.23 %ID/g
  % Injected Dose/g tissue, Intestinal contents (S): 1.36±0.11 %ID/g
  % Injected Dose/g tissue, Intestinal wall (L): 1.72±0.52 %ID/g
  % Injected Dose/g tissue, Intestinal wall (S): 2.16±0.26 %ID/g
  % Injected Dose/g tissue, Kidneys: 0.99±0.29 %ID/g
  % Injected Dose/g tissue, Liver: 2.05±0.30 %ID/g
  % Injected Dose/g tissue, Lungs: 1.30±0.20 %ID/g
  % Injected Dose/g tissue, Muscle: 0.62±0.09 %ID/g
  % Injected Dose/g tissue, Pancreas: 0.78±0.06 %ID/g
  % Injected Dose/g tissue, Salivary glands: 6.09±1.02 %ID/g
  % Injected Dose/g tissue, Spleen: 1.50±0.19 %ID/g
  % Injected Dose/g tissue, Stomach: 0.46±0.12 %ID/g
[1]; C6-hNET/Blood, 4 h p.i.
  C6-hNET/tissue ratio, Blood: 17.1±4.4
[1]; C6-hNET/Intestine wall (L), 4 h p.i.
  C6-hNET/tissue ratio, Intestine wall (L): 1.8±0.7
[1]; C6-hNET/Intestine wall (S), 4 h p.i.
  C6-hNET/tissue ratio, Intestine wall (S): 1.9±0.4
[1]; C6-hNET/Liver, 4 h p.i.
  C6-hNET/tissue ratio, Liver: 2.1±0.4
[1]; C6-hNET/Muscle, 4 h p.i.
  C6-hNET/tissue ratio, Muscle: 6.8±0.9
[1]; C6-hNET/Salivary gland, 4 h p.i.
  C6-hNET/tissue ratio, Salivary gland: 0.7±0.1

## N=C(N)NCc1ccc(F)cc1 [[^18F]PFBG, para-[^18F]fluorobenzylguanidine]
hNET; [3]
  IC50: 9.8 ± 2.5 µM

## N=C(N)NCc1cccc(F)c1 [MFBG]
hNET; [3]
  IC50: 4.86 ± 0.59 µM

## N=C(N)NCc1cccc(F)c1 [[^18F]MFBG] [meta-[^18F]fluorobenzylguanidine]
hNET; [3]
  IC50: 4.9 ± 0.6 µM

## NC(N)=NCc1ccc(F)cc1 [PFBG]
hNET; [3]
  IC50: 9.8 ± 2.5 µM
